Compound activity as filed in PubChem BioAssay.
Sampled rows, rich in hits. Any-hit rate of the full collection: about 1.5%.
Cneo AK release: Cryptococcus neoformans lysis via adenylate kinase release | C. neoformans lysis, adenylate kinase release luminescence, 4 h; normalised: neutral wells 0, clomiphene wells 100 | lysis activity, % at 15 µM | 360,000 tested, 0.2% active | AID 651654;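 active = mean lysis activity across replicates of at least 80%, whatever share of replicates individually reach that level; inactive = mean lysis activity below 80%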
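Material: C. neoformans cells | Amount: Yeast cell density of 5 × 10^6 cells/mL | Medium: Fresh YPD growth medium | Dosing: Single dose | Times: Static 4 h at 37 °C with compound, 1 h detection | Detection: AK luminescence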
Mot1-301 SUMO: SUMOylation pathway inhibition by Mot1-301 growth rescue; S. cerevisiae Mot1-301 growth rescue, ATP luminescence, 38.5C; percent above DMSO median, 100 means doubled; growth rescue, % at 18.8 µM; 320,000 tested, 1% active; AID 2716;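 active = every valid replicate shows activation above 250% relative to neutral control wells; inactive = the rest, any valid replicate at or below 250%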
Statin myotox sup: suppressors of simvastatin-induced myotoxicity in C2C12 myotubes. 330,000 tested, 0.78% active. ATP luminescence, 48 h; scaled: DMSO 0, geranylgeraniol control 100. rescue of ATP level, % at 7.49 µM. AID 602340;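 active = mean ATP rescue above about 67%, or every replicate alone reaching that limit, limit read from the data, passing the limit was not always enough; inconclusive = no clear call, values can overlap the other calls; inactive = mean under the limit and some replicate under it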;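 note: myotubes were challenged with 10 µM simvastatin during compound exposure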
Of the large screens only hits and unclear results are named; the others gave an inactive call.

COc1ccc(S(=O)(=O)N(C)C[C@H]2Oc3c(NC(=O)c4ccc(-c5nccs5)cc4)cccc3C(=O)N([C@@H](C)CO)C[C@@H]2C)cc1	none (no result: Mot1-301 SUMO, Statin myotox sup)
Cc1noc(C)c1S(=O)(=O)N(C)C[C@H]1Oc2ccc(NC(=O)Nc3ccccc3)cc2CC(=O)N([C@H](C)CO)C[C@@H]1C	none (no result: Cneo AK release, Mot1-301 SUMO)
Cc1ccc(NC(=O)/C(C#N)=C/c2cccs2)c(C)c1	none (no result: Cneo AK release, Statin myotox sup)
CN1CCN(C(=O)C2=C[C@H](c3ccc(Br)cc3)C[C@H](OCc3ccc(CO)cc3)O2)CC1	none (no result: Mot1-301 SUMO, Statin myotox sup)
Fc1cccc(CCN2C(=S)NC[C@@H]2Cc2ccccc2)c1	Cneo AK release 142
C[C@@H]1CN([C@H](C)CO)C(=O)Cc2cc(NS(=O)(=O)c3ccc(Cl)cc3)ccc2O[C@@H]1CN(C)CC1CCCCC1	none (no result: Mot1-301 SUMO)
Cc1ccc(CN2CCN(/N=C/c3cc(Br)cc(Br)c3O)CC2)cc1	none (no result: Cneo AK release, Statin myotox sup)
CCNC(=O)c1c(C)nc2ccccn12	none (no result: Mot1-301 SUMO, Statin myotox sup)
CO[C@@H]1CN(C)C(=O)c2cc(NC(=O)C3CC3)ccc2OC[C@H](C)N(Cc2nccs2)C[C@H]1C	none (no result: Mot1-301 SUMO)
COc1ccc(NC(=O)/C=C/c2ccc(OC(F)F)cc2)cn1	none
COc1ccc(/C=C/C(=O)Nc2ccc(OC)nc2)cc1	Statin myotox sup 84
CC1CN(CCOc2ccc(Cl)cc2Cl)CC(C)O1 (centres undefined)	Mot1-301 SUMO 272
O=C(C[C@@H]1CC[C@H]2[C@@H](COC[C@@H](O)CN2Cc2ccc(Cl)cc2)O1)Nc1nccs1	none (no result: Mot1-301 SUMO)
C[C@H]1CCCCO[C@H](CN(C)S(=O)(=O)c2cn(C)cn2)[C@@H](C)CN([C@@H](C)CO)C(=O)c2cc(NC(=O)Nc3ccc(F)cc3)ccc2O1	none (no result: Mot1-301 SUMO, Statin myotox sup)
COc1ccc(S(=O)(=O)Nc2cc(C(=O)NCCC(C)C)ccc2N2CCOCC2)cc1	Statin myotox sup 93
O=C(Nc1ccc(F)cc1)N1C[C@@H]2[C@H](c3ccccc31)[C@@H](CO)N2Cc1ccccc1	none (no result: Mot1-301 SUMO)
C[C@H]1CN([C@@H](C)CO)C(=O)c2cc(NC(=O)CCN3CCOCC3)ccc2O[C@@H]1CN(C)Cc1ccc(C(=O)O)cc1	Cneo AK release 102.6 (no result: Mot1-301 SUMO)
O=C(C[C@@H]1C[C@H]2c3cc(NC(=O)CC4CC4)ccc3O[C@H]2[C@H](CO)O1)NCc1ccc2c(c1)OCO2	none (no result: Mot1-301 SUMO)
COc1ccc(CN=CC2=C(O)CNC2=O)cc1OC	Statin myotox sup 94
O=C(Nc1ccc(F)cc1)N[C@@H]1CC[C@@H](CC(=O)N2CCCCC2)O[C@H]1CO	none (no result: Mot1-301 SUMO)
CC1CN(CC(O)COc2ccc(C(C)C)cc2)CC(C)O1 (centres undefined)	Mot1-301 SUMO 326
CC(=O)C[C@@H](O)CC(=O)[C@H]1OC(=O)CCCCCc2ccccc21	none
C[C@@H]1CN([C@H](C)CO)C(=O)c2cc(-c3cccnc3)cnc2O[C@H]1CN(C)C(=O)c1ccccc1F	none (no result: Mot1-301 SUMO)
CN1CCN(C(=O)C[C@H]2C[C@@H]3c4cc(NC(=O)CC5CC5)ccc4O[C@@H]3[C@H](CO)O2)CC1	none (no result: Mot1-301 SUMO)
COc1cccc(C(=O)Nc2ccc(N(C)C)cc2)c1OC	Statin myotox sup 90
CNC[C@@H]1Oc2c(NS(=O)(=O)c3cccs3)cccc2C(=O)N([C@H](C)CO)C[C@H]1C	none (no result: Mot1-301 SUMO)
Cc1ccc(S(=O)(=O)N(C)C[C@H]2OCCCC[C@H](C)Oc3ccc(NS(=O)(=O)c4ccc(Cl)cc4)cc3C(=O)N([C@H](C)CO)C[C@H]2C)cc1	none (no result: Mot1-301 SUMO)
CC(=O)SC(C[N+](=O)[O-])c1cn(C(C)=O)c2ccccc12 (centres undefined)	Mot1-301 SUMO 404 (no result: Cneo AK release, Statin myotox sup)
C[C@@H]1CN([C@@H](C)CO)C(=O)Cc2cc(NS(=O)(=O)c3cn(C)cn3)ccc2O[C@@H]1CN(C)C(=O)Nc1ccc(F)cc1	none (no result: Mot1-301 SUMO)
Cn1c(=NC(=O)COc2ccccc2)sc2cccc(F)c21	none (no result: Cneo AK release)
O=C1C[C@@H]2c3c(cccc3CN1Cc1ccccc1F)C[C@@H](O)[C@H]2O	Statin myotox sup 126 (no result: Mot1-301 SUMO)
O=C(C[C@H]1C[C@H]2c3cc(NC(=O)NC4CCCC4)ccc3O[C@H]2[C@H](CO)O1)NCc1ccc(-c2ccccc2)cc1	none (no result: Mot1-301 SUMO)
COc1ccc(CN2CC(C(=O)NCCCN3CCCCCC3)CC2=O)cc1 (centres undefined)	none
C[C@H](CO)N1C[C@H](C)[C@H](CN(C)S(=O)(=O)c2cccs2)OCCCC[C@H](C)Oc2ccc(NC(=O)NC3CCCCC3)cc2C1=O	none (no result: Mot1-301 SUMO, Statin myotox sup)
C[C@@H]1CN([C@H](C)CO)C(=O)Cc2cc(NC(=O)Cc3cn(C)c4ccccc34)ccc2O[C@H]1CN(C)Cc1ccc(-c2ccccc2)cc1	Statin myotox sup 93 (no result: Cneo AK release, Mot1-301 SUMO)
CN(C)C(=O)[C@@H]1[C@@H](CO)[C@@H]2Cn3c(ccc(-c4ccccc4F)c3=O)[C@H]1N2C(=O)c1ccccc1	none (no result: Mot1-301 SUMO)
C[C@H](CO)N1C[C@H](C)[C@@H](CN(C)C(=O)c2ccncc2)Oc2ncc(C#CC3CCCC3)cc2C1=O	none (no result: Cneo AK release, Mot1-301 SUMO)
